Assay outcomes (PubChem)
T cruzi inh: inhibitors of intracellular T. cruzi growth, primary screen, luminescence, NIH3T3 host cells; T. cruzi beta-gal in NIH3T3, 90 h; inhibition, % (no concentration beside the values); 300,000 compounds, 1.4% hits; AID 1885, 2009;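 active = mean inhibition across valid replicates above about 55%, limit read from the data; inconclusive = mean below that limit but half or more replicates reach it; inactive = mean below it, under half of replicates reach it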;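 also: signal also drops with host cell toxicity which is not excluded here; higher percent means less beta-gal luminescence so fewer parasites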
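System – NIH/3T3 host cells with β-galactosidase reporter T. cruzi · Doses – single 50 nL compound addition per well in DMSO · Reagent – 5000 T. cruzi trypomastigotes/well · Medium – Low-serum DMEM with 2% FBS · Timing – ≥90 h infection period, 3 h prior cell attachment · Evaluation – parasite load inhibition, % · Technique – GalScreen luminescence, 60 min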
PP1 inh: PP1-alpha phosphatase inhibitors, primary screen, counter-screen for PP5 inhibitor project, biochemical, fluorescence, OMFP substrate, single point | inhibition, % at 6.7 µM | purified PP1alpha | 320,000 compounds, 0.9% hits | Serine/threonine-protein phosphatase PP1-alpha catalytic subunit (Homo sapiens), P62136;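 active = inhibition above the mean inhibition of all tested compounds plus 3 SD, computed separately for each screening campaign, cut at about 15% in these data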
Target sequence (P62136 whole entry, looked up): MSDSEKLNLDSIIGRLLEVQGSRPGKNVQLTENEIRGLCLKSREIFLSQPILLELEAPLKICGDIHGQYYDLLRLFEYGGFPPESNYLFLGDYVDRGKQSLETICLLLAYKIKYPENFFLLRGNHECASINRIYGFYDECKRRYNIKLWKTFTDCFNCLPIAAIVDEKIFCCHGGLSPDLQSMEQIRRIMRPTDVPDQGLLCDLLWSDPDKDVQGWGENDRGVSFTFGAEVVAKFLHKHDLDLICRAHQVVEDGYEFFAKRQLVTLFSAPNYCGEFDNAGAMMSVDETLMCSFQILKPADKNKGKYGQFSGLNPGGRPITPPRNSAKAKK
AI-2 QS modul: Vibrio harveyi AI-2 quorum sensing modulators, primary screen, JMH597 strain, luminescence/OD600 ratio; 300,000 compounds, 0.4% hits; Vibrio harveyi JMH597 AI-2 luminescence/OD600 ratio, 9 h; active compounds read low; strain lacks LuxN and CqsS sensors; 0 = neutral-control median; activity change, % at 7.5 µM; in the data active = activity change below about -75%, passing the limit was not always enough; inconclusive = no clear call, values can overlap the other calls;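 also: luminescence divided by OD600 gain over 9 h not by final OD600 alone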
UBC13 inh: UBC13 polyubiquitin chain formation inhibitors, primary screen, biochemical, TR-FRET, uHTS; Ubiquitin-conjugating enzyme E2 N (Homo sapiens), P61088; AID 485273, 2010; inhibition, % at 20 µM; 330,000 compounds, 0.47% hits; in the data active = inhibition above about 45%, passing the limit was not always enough; inconclusive = no clear call, values can overlap the other calls
Target sequence (P61088 whole entry, looked up): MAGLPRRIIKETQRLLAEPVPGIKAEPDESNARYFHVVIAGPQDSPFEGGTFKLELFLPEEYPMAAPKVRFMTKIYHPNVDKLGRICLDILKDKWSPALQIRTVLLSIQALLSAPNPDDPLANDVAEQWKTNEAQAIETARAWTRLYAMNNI
pCIP destab: p/CIP-EGFP fusion destabilizers, primary screen, fluorescence, F442A cells | AID 1984, 2009 | 16 h | Q05BA5 | 290,000 compounds, 0.01% hits | decrease of EGFP signal, % at 10 µM;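 active = EGFP signal decrease of at least 30% at 10 µM or well 3 SD below plate mean, unless failing retest; inactive = the rest, including hits failing retest or dose response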
JMH597 growth: Vibrio harveyi growth inhibition, confirmation, counter-screen for AI-2 quorum sensing project, JMH597 strain, OD600 absorbance. shares compounds with AI-2 QS modul. 9 h; lacks LuxN and CqsS sensors. growth inhibition, % at 7.5 µM. 750 compounds, 1% hits. AID 2726, 2010;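 active = every replicate shows growth inhibition above 50%; inconclusive = at least half, but not all, replicates pass that cutoff; inactive = fewer than half of replicates pass it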
BB721 lum counter: luminescence inhibition in constitutive-on V. harveyi, confirmation, counter-screen for LuxS inhibitor project, strain BB721, luminescence readout. shares compounds with AI-2 QS modul. Vibrio harveyi BB721 luminescence, 9 h. inhibition, % at 7.5 µM. 750 compounds, 95% hits. AID 2727, 2010;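 active = inhibition above about 80% in every replicate, not just on average, limit read from the data; inconclusive = at least half of replicates past the limit, but not all; inactive = fewer than half of replicates past the limit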
BB721 growth: growth inhibition of V. harveyi BB721, confirmation, cytotoxicity control for AI-2 quorum sensing inhibitors, strain BB721, absorbance OD600 | shares compounds with AI-2 QS modul | Vibrio harveyi BB721 growth, 9 h | growth inhibition, % at 7.5 µM | 750 compounds, 3% hits;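 active = every replicate shows growth inhibition above 50%; inconclusive = at least half but not all replicates above 50% inhibition; inactive = under half of replicates above 50% inhibition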
JMH597 AI-2 mod: Vibrio harveyi AI-2 signaling luminescence modulation – JMH597 strain, confirmation | shares compounds with AI-2 QS modul | Vibrio harveyi JMH597 AI-2 quorum sensing luminescence, 9 h; luxN and CqsS knockout, AI-2 only | inhibition, % at 7.5 µM | 750 compounds, 97% hits;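 active = every replicate shows more than 75% inhibition of signal versus neutral control wells; inconclusive = half to three quarters of replicates exceed 75% inhibition; inactive = fewer than half of replicates exceed 75% inhibition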
Numbers stand for hits; . = inactive; ? = inconclusive; / = no result shown. Sampled rows, rich in hits. Any-hit rate of the full collection: about 2.8%.

SMILES	T cruzi inh	PP1 inh	AI-2 QS modul	UBC13 inh	pCIP destab	JMH597 growth	BB721 lum counter	BB721 growth	JMH597 AI-2 mod
CCN1CCN(C(=O)c2cnn3c(C(F)F)cc(-c4ccc(C)cc4)nc23)CC1	.	.	.	.	.	/	/	/	/
O=C(Nc1cccc(Cl)c1)OCCOc1ccccc1	.	/	-87	/	.	.	92	.	92
O=C(Cn1c2[n+](c3ccc(C(F)(F)F)cc31)CCCCC2)c1cccc([N+](=O)[O-])c1	.	.	.	.	.	/	/	/	/
Nc1nc(SCC(=O)Nc2ccc(Oc3ccccc3)cc2)n[nH]1	.	.	-90	.	.	.	95	.	97
O=C(CSc1nncs1)Nc1ccc(S(=O)(=O)N2CCCC2)cc1	.	.	-83	.	.	.	93	.	95
O=C(Cc1ccc(Br)cc1)Nc1ccc(S(=O)(=O)N2CCCC2)cc1	.	.	-96	.	.	.	?	.	99
CC1(C)CC(=O)C=C(N2CCNCC2)C1	.	.	.	.	.	/	/	/	/
CCCn1c(=S)[nH]c2cc(C(=O)N3CCc4ccccc43)ccc2c1=O	.	.	?	.	.	.	85	.	89
Cc1cc(NC(=O)Cn2nc3c(cc2=O)CCCC3)ccc1Br	.	.	-97	.	.	.	100	.	100
Cc1ccccc1NC(=O)Cn1nc(C)c2ccccc2c1=O	.	.	.	.	.	/	/	/	/
CN1C(=O)[C@H]2[C@@H](C3CC3)N3C(=O)CN(CC4CC4)C(=O)[C@@]3(C)[C@H]2C1=O	.	.	.	.	.	/	/	/	/
Cc1ccc(C(=O)NCC(=O)Nc2ccc(S(=O)(=O)Nc3cc(C)nc(C)n3)cc2)cc1	/	/	/	.	/	/	/	/	/
COc1ccc(-c2cc(COc3ccccc3)on2)cc1	.	.	-89	.	.	.	97	.	98
Cc1ccc(-c2ccc(/C=N/NC(N)=S)o2)cc1	.	.	-87	.	.	.	90	?	92
COC(=O)C1CN(C(=O)C(C)Oc2ccc(F)cc2)c2ccccc2O1 (stereo unspecified)	.	.	.	.	.	/	/	/	/
Cc1cc(C)cc(NC(=O)Cn2nnc3ccccc3c2=O)c1	.	.	-83	.	.	.	96	.	97
Cc1ccc(CNC(=O)/C=C/c2ccc(Br)o2)cc1	.	.	-94	.	.	.	99	?	99
O=C(Nc1ccc(Cc2ccncc2)cc1)c1ccc(Br)o1	.	.	-81	.	.	.	88	.	94
C=CCNC(=O)CSc1nc2ccccc2c(=O)n1CCc1ccc(OC)c(OC)c1	.	/	.	.	.	/	/	/	/
CCn1c(=N)n(CC(=O)c2ccc(Cl)c(Cl)c2)c2ccccc21	.	.	.	.	.	/	/	/	/
CCOc1ccc2c(c1)c1nc3ccccc3nc1n2C	.	/	.	/	.	/	/	/	/
CCc1ccc(OCC(=O)O/N=C(\N)c2cccnc2)cc1	.	.	-92	.	.	.	95	.	96
CCN(CC)S(=O)(=O)c1ccc2c(c1)CC(C(=O)N1CCCC1)N2C(C)=O (stereo unspecified)	.	.	.	.	.	/	/	/	/
C=CCn1c(=N)c(C(=O)OCC)cc2c(=O)n3cc(C)ccc3nc21	/	/	/	/	.	/	/	/	/
N#Cc1nc(-c2ccc(F)cc2)oc1NCc1ccccc1	.	.	-96	.	.	.	95	.	97
SMILES	T cruzi inh	PP1 inh	AI-2 QS modul	UBC13 inh	pCIP destab	JMH597 growth	BB721 lum counter	BB721 growth	JMH597 AI-2 mod
COc1ccc2nc3sc(C(=O)N4CCN(C)CC4)cc3cc2c1	.	.	-86	.	.	.	89	.	93
CCc1ccc(NC(=S)N(Cc2cccnc2)Cc2ccco2)cc1	/	.	.	.	.	/	/	/	/
CCc1ccc(CCC(=O)Nc2ccc(C(C)=O)cc2)o1	.	.	-94	.	.	.	98	.	99
O=C(COc1nncc2ccccc12)Nc1ccc(F)c(F)c1	.	.	-96	.	.	.	99	.	99
CCc1ccc(CCC(=O)Nc2ccc(Br)cc2)o1	.	.	-91	.	.	.	95	.	97
Cc1cc(NC(=O)Cn2c(C)nc3ccccc3c2=O)ccc1Br	.	.	-87	.	.	.	99	.	99
CC(C)C(CCNC(=O)CN1C(=O)c2ccccc2C1=O)c1ccco1 (stereo unspecified)	.	.	-84	.	.	.	94	.	97
Cc1nnc2n(-c3ccc(Cl)cc3)c(=O)c3c4c(sc3n12)CN(C)CC4	/	/	/	/	.	/	/	/	/
CCCn1c(SCc2nc(-c3cccs3)no2)nnc1-c1ccncc1	.	.	.	.	.	/	/	/	/
O=C(NCCN1CCOCC1)c1cc(-c2ccc(Br)cc2)on1	.	.	.	.	.	/	/	/	/
CCNC(=O)NC(=O)CSc1ccc(S(=O)(=O)N(C)C2CCCCC2)cn1	/	.	/	.	/	/	/	/	/
COC(=O)C1CCCCN1C(=O)c1cc(COc2cccc3cnccc23)on1 (stereo unspecified)	.	.	-91	.	.	.	92	.	95
Cc1ccc(CCC(=O)Nc2ccc(Cl)cc2)o1	.	.	-87	.	.	.	91	.	93
Cc1nc(CS(=O)(=O)c2ccc(Cl)cc2)sc1C(=O)O	.	.	.	.	.	/	/	/	/
O=C(CNC(=O)c1cccs1)OCc1ccc(Br)cc1	.	.	?	.	.	.	91	.	92
CCOc1cc(N2CCOCC2)c(OCC)cc1NC(=O)c1ccc(F)c(S(=O)(=O)N2CCOCC2)c1	/	/	/	.	/	/	/	/	/
COc1ccc(/C=N\NC(=O)c2ccccc2F)cc1COc1ccc(F)cc1F	.	.	.	.	.	/	/	/	/
COc1cc(Cl)ccc1OCc1cc(C(=O)N(C)Cc2cccc3cnccc23)no1	.	.	.	.	.	/	/	/	/
Cc1ccc(Nc2nnc(SCC(=O)NC3CC3)s2)cc1	/	.	/	.	/	/	/	/	/
N#Cc1nc(-c2cccs2)oc1NCc1ccc(Cl)cc1	.	.	-87	.	.	93	92	102	96
